Compounds with a hit are over-represented: about 3.5% of the library has one in this group of screens.
NF-kB neuron act = NF-kB expression increase, human neuronal cells | AID 1239 | fold change at 12.5 µM | NF-kB reporter expression; hits give high values | 1.6% of 190,000 active; in the data active = fold change above about 3.3
FLuc stim CS = firefly luciferase counter-screen for stimulation assays | ATPlite luciferase biochemical, luminescence, 10 min; 0 = ATP-free wells, 1 = DMSO control | activation factor at 10 µM | 200,000 tested, under 10 active;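 active = luciferase activation factor, scaled between plate controls, of at least 2 with compound at 10 µM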
Target sequence (P08659 whole entry, looked up): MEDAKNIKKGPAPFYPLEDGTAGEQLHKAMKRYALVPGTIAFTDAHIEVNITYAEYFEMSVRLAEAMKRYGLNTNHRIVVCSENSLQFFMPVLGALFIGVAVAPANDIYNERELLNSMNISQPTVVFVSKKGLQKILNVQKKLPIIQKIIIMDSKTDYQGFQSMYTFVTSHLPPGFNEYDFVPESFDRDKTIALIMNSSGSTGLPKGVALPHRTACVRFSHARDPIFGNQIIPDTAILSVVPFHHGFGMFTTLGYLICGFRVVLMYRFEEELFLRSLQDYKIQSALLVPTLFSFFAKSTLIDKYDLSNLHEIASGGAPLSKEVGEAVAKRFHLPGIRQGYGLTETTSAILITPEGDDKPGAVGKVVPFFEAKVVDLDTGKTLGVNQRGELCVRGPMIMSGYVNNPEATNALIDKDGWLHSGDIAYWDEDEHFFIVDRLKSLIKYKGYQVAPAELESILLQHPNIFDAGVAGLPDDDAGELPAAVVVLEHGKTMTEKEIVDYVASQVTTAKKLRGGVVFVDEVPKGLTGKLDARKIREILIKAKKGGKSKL
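Assay system – cell-free luciferase reagent · Medium – PBS-based ATP solution · Dosing – test compounds dosed from 2 mM stocks in 100% DMSO · Timing – 10 min, room temperature · Technique – light output (luminescence) · Measure – luminescence gain marking luciferase activators · Controls – No-ATP low control, compound-free enzyme-plus-ATP high control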
APP 5'UTR act = activates APP 5'UTR luciferase reporter | 1% of 190,000 active | AID 1276 | activation, % at 2 µM | SH-SY5Y APP 5'UTR luciferase reporter, luminescence; zero percent = DMSO vehicle wells;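 active = activation above a set limit, based on mean plus 3 SD of controls, cut at about 140% in these data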
Pf gamet viab = inhibitors of late stage P. falciparum gametocyte viability; P. falciparum stage V gametocytes, ATP luminescence, 24 h; inhibition, % at 10.9 µM; 0.065% of 150,000 active; AID 743093;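 active = inhibition above the mean plus 3 SD of compounds within the control limits, set per campaign, cut at about 38% in these data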;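 note: 0% = DMSO wells and 100% = medium only without gametocytes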
FLuc inhib CS = counter-screen for luciferase assay inhibitors: firefly luciferase inhibition; 1.5% of 200,000 active; ATPLite firefly luciferase biochemical luminescence, 10 min; inhibition, % at 10 µM; P08659;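 active = inhibition above about 50% when tested at 10 µM, limit read from the data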
STAT1 act = STAT1 signaling activation. NIH 3T3 STAT1-luciferase reporter, IFN-gamma, luminescence; 100% = IFN-gamma alone, no compound. activation (% of control), % at 5.5 µM. 2.6% of 200,000 active;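 active = activation above the screen-wide mean activation plus 3 SD, cut at about 130% in these data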;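 note: raw ratio to IFN-gamma control signal so 100% means no change and 0% no light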
The depositor's hits bear a star; . = not tested or not shown.

SMILES	NF-kB neuron act	FLuc stim CS	APP 5'UTR act	Pf gamet viab	FLuc inhib CS	STAT1 act
O=[N+]([O-])c1ccc(/C=N/N/C(=N/c2ccccn2)c2ccccn2)cc1	1.7	0.8	26	12	23	135*
Cc1nn(-c2ccccc2)c(N)c1Sc1ccc([N+](=O)[O-])cc1	1.2	1	6	-12	-3	102
Cc1ccc(OC(=O)C2c3ccccc3Oc3ccccc32)cc1C	4.6*	1	21	14	-1	108
O=C(c1ccccc1)N1CCCC(C(=O)N2CCN(c3ccccc3)CC2)C1 (configuration not stated)	.	.	.	-7	.	.
CCCCn1c(/C=N/Nc2nc3ccccc3[nH]2)nc2ccccc21	0.77	0.9	-88	11	8	112
c1ccc2sc(N3CCOCC3)nc2c1	1.3	0.9	29	5	9	117
O=C(Cc1csc(N2CCOCC2)n1)N/N=C/c1ccccc1C(=O)O	.	.	.	15	.	.
COc1ccc(C2SCC(=O)N2CCc2ccc(OC)c(OC)c2)cc1 (configuration not stated)	0.79	1	-10	-3	-4	73
COC(=O)c1cccc(NC(=O)c2onc3c2CCCC3)c1	10*	0.4	99	25	62*	150*
COc1ccc(S(=O)(=O)N2CC(O)C[C@H]2C(=O)OCC(=O)N2CCCCCC2)cc1 (some centres not stated)	1.1	1	13	-1	-4	139*
O=C1CCCC/C1=C/Nc1ccc(C(=O)O)cc1	1.3	1	.	.	1	100
CCCCC(=O)Nc1ccc(C(=O)NNC(=O)c2ccc(C)c(Br)c2)cc1	1.2	1	-19	.	-2	95
Nc1nc2ccccc2n1C(=O)c1cccs1	4.7*	0.3	80	.	69*	113
Cc1ccccc1OCCCn1c(=O)sc2ccccc21	2.2	0.8	70	9	17	131*
O=[N+]([O-])c1ccc(N=NNc2ccccc2)cc1	3.6*	0.9	58	.	8	135*
COc1nc(-c2ccccc2)ccc1-c1noc(-c2ccccc2)n1	1.2	1	14	.	3	98
CCOC(=O)c1cnc2ccccc2c1Nc1cccc(C(=O)O)c1	1.1	0.1	-23	-3	86*	100
COc1ccc(-c2cc(=O)c3ccccc3[nH]2)cc1	1.5	0.9	12	.	11	103
O=C(/C=C/c1ccc(N2CCCCC2)c([N+](=O)[O-])c1)c1ccc(O)cc1	3.8*	0.8	121	11	21	143*
Cc1cccc(-c2noc(Cc3ccccc3)n2)c1	2.1	0.9	42	.	6	135*
Cc1ccc(N2C(SCC(=O)O)=NC(=Nc3cccc(C)c3)C23CCCC3)cc1	0.86	1	5	-1	2	99
Nc1nc(CN2CCCCCC2)nc(Nc2ccccc2)n1	0.74	1.1	10	-26	-6	98
COc1ccc(-c2ccc(SCC(=O)NCc3ccco3)nn2)cc1	1.3	0.7	21	.	32	116
CC(C)(C)c1ccc(C(=O)/C=C2\NC(=O)CS2)cc1	6.6*	0.1	119	-10	89*	121
CCOC(=O)C(=Cc1ccc(OCc2ccc([N+](=O)[O-])cc2)c(OC)c1)C(=O)OCC	3.6*	1	10	.	1	113
SMILES	NF-kB neuron act	FLuc stim CS	APP 5'UTR act	Pf gamet viab	FLuc inhib CS	STAT1 act
CCN(CC)C(=S)SCC(=O)Nc1ccc(F)cc1	1.2	1.1	-2	1	-6	92
Cc1csc2nc(CSc3nc4ccccc4o3)cn12	2	0.9	72	.	9	120
Cc1cc(O)c(/C=N/Nc2ccccc2)c(=O)o1	1.3	0.5	-13	-25	51*	88
COC(=O)c1ccccc1NC(=O)Cn1cnc([N+](=O)[O-])c1	.	.	.	-3	.	.
O=C(Nc1nc2ccccc2[nH]1)c1cccs1	3.8*	0.3	166*	.	69*	123
CCOC(=O)c1sc(NC(C)=O)cc1C	1	1	10	.	-2	98
CC1(C)CC(=O)C2=C(C1)Nc1ccccc1NC2c1cccnc1 (configuration not stated)	1.2	0.9	.	-20	5	.
Cc1ccc(-c2nc(C#N)c(NCc3ccco3)o2)cc1	3.6*	1	73	6	4	113
CCc1ccc(/C=C\C(=O)N2CCCC2)cc1	.	.	.	4	.	.
CCOC(=O)N1CCc2c(sc(NC(=O)CN(CC)CC)c2C#N)C1	.	.	.	-33	.	.
Cc1nc2c(C(=O)N3CCCCC3)cnn2c(C)c1Cc1ccccc1F	1.4	0.8	132	.	21	138*
CCc1nc2ccccc2[nH]1	1.2	1	11	8	-1	101
Cc1nc2ccccc2nc(=O)c1NNc1ccccc1	1.8	0.9	24	4	8	129*
Cc1ccc(NC(=O)c2nnn(-c3cc(C)cc(C)c3)c2N)cc1	1.5	1.1	27	.	-8	129*
Cc1ccc(OCc2nc(-c3ccccn3)no2)c(Br)c1	4.4*	0.2	150*	.	79*	56
COc1ccccc1C(=O)O/N=C(\N)c1ccc(Cl)cc1	5.4*	0.8	70	.	17	140*
Cc1ccc(CSc2nnc(-c3ccncc3)n2C)cc1	1.1	1.1	10	.	-10	95
CCc1ccc(C2=NN(C(=O)OC)C(O)(C(F)(F)F)C2)cc1 (configuration not stated)	3.2	0.3	136*	.	73*	66
COc1ccccc1Oc1ccc(NC(=O)Cc2ccccc2)cc1	.	.	.	-3	.	.
O=C(N/N=C/c1ccc2cccnc2c1)c1ccco1	3.5*	0.1	166*	19	88*	99
CN1/C(=C/C(=O)c2cccs2)Sc2ccccc21	5.3*	0.2	103	.	77*	140*
CC1=NN(c2ccccc2)C(=O)/C1=C\c1c(C)[nH]n(-c2ccccc2)c1=O	0.86	1	-9	1	-4	100
CC(CCCC(C)(C)O)NC(=O)c1ccc2oc(CCc3ccccc3)nc2c1 (configuration not stated)	.	.	.	13	.	.
COc1ccc(C2=NN3C(C2)c2ccccc2OC3c2cccs2)cc1 (configuration not stated)	3.8*	1.1	155*	.	-8	108
Cc1cccc(NC(=O)c2ccccn2)c1C	1.6	1	33	.	-2	125
SMILES	NF-kB neuron act	FLuc stim CS	APP 5'UTR act	Pf gamet viab	FLuc inhib CS	STAT1 act
COc1ccccc1/C=C/C(=O)NC(=S)NC(C)C	1.2	1.1	-2	-3	-5	105
CC(=O)N(C)Cc1ccc(C(=O)CCl)cc1	3.8*	1	-2	-14	-1	90
CCCN(CCC)S(=O)(=O)c1ccc(NC(=O)c2cc(C(=O)OC)cc([N+](=O)[O-])c2)cc1	1.5	1	-3	11	-3	101
O=C(Nc1cc2c(oc1=O)CCCC2=O)c1cccc(Cl)c1	1.3	1.1	1	14	-8	110
Cc1cccc(NC(=O)c2csnn2)n1	13*	1	-18	37	-3	102
Cc1cc(C(=O)O)ccc1N/C=C1\CCCC(C)C1=O (configuration not stated)	4*	0.9	149*	.	8	150*

Bioassay records as filed in PubChem.
